The values below come from ChEMBL document CHEMBL1157072 (Bioorg Med Chem, 2010).

SMILES strings stand for the structures. In brackets after ≈: the same amount, converted by molar mass. Activity calls are given as the source filed them. The calls are words filed in the database; no cut-off is given here.

Data set [1] relates to Staphylococcus aureus. The experiment in a line: Antibacterial activity against Staphylococcus aureus NCTC 8325 after 16 to 20 hrs by broth microdilution method. The data set is classed as functional. Summed up:
(§1)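 Broth microdilution in cation-adjusted Mueller Hinton broth. Compounds were serially diluted twofold in DMSO at 50-fold final strength (2% DMSO final). The inoculum was 1 × 10^4 cells per well. Plates were incubated at 37 °C for 16–20 h, and growth was read as absorbance at 600 nm.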
A general note: Broth dilution looks for growth in wells or tubes with falling amounts of substance.

Data set [2] has as its system Staphylococcus aureus. Put plainly: Antibacterial activity against Staphylococcus aureus NCTC 8325 after 16 to 20 hrs by broth microdilution method in presence of efflux pump inhibitor reserpine. The data set is classed as functional. Put shortly:
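Broth microdilution in cation-adjusted MHB with reserpine at 20 µg/ml final in the medium as efflux inhibitor. Twofold DMSO dilutions were made (2% DMSO final) with 1 × 10^4 cells per well. Incubation was 37 °C for 16–20 h, with growth read at 600 nm.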

Data set [3] deals with Staphylococcus aureus. The experiment in a line: Antibacterial activity against Staphylococcus aureus NCTC 8325 harboring genetic deletion of mepR gene after 16 to 20 hrs by broth microdilution method. The data set is classed as functional. Summed up:
as §1

The test system of data set [4] is Staphylococcus aureus. The experiment in a line: Antibacterial activity against Staphylococcus aureus NCTC 8325 harboring genetic deletion of mepRA gene after 16 to 20 hrs by broth microdilution method. Type of data set: functional. Put shortly: as §1
Data set [5] concerns Staphylococcus aureus. Put plainly: Antibacterial activity against Staphylococcus aureus NCTC 8325 carrying expression vector pG154 after 16 to 20 hrs by broth microdilution method. The data set is classed as functional. Summed up:
as §1

The subject of data set [6] is Staphylococcus aureus. Put plainly: Antibacterial activity against Staphylococcus aureus NCTC 8325 carrying expression vector pG154 after 16 to 20 hrs by broth microdilution method in presence of anhydrous tetracycline. Type of data set: functional. Summed up:
(§2)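 Broth microdilution in cation-adjusted MHB containing anhydrous tetracycline at 100 ng/ml final to induce the pG154 expression vector. Twofold DMSO compound dilutions were used (2% DMSO final) with 1 × 10^4 cells per well. Incubation was 37 °C for 16–20 h, and absorbance was read at 600 nm.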

The subject of data set [7] is Staphylococcus aureus. Put plainly: Antibacterial activity against Staphylococcus aureus NCTC 8325 carrying expression vector pG154 with mepA gene after 16 to 20 hrs by broth microdilution method. Type of data set: functional. Summed up: as §1
Data set [8] deals with Staphylococcus aureus. The experiment in a line: Antibacterial activity against Staphylococcus aureus NCTC 8325 carrying expression vector pG154 with mepA gene after 16 to 20 hrs by broth microdilution method in presence of anhydrous tetracycline. Type of data set: functional. Summed up: as §2
In data set [9] the test system is Staphylococcus aureus. The experiment in a line: Antibacterial activity against Staphylococcus aureus NCTC 8325 harboring genetic deletion of mepRA gene and carrying expression vector pG154 after 16 to 20 hrs by broth microdilution method. Type of data set: functional. Put shortly:
as §1

Data set [10] relates to Staphylococcus aureus. Put plainly: Antibacterial activity against Staphylococcus aureus NCTC 8325 harboring genetic deletion of mepRA gene and carrying expression vector pG154 after 16 to 20 hrs by broth microdilution method in presence of anhydrous tetracycline. The data set is classed as functional. Summed up:
as §2

The test system of data set [11] is Staphylococcus aureus. Put plainly: Antibacterial activity against Staphylococcus aureus NCTC 8325 harboring genetic deletion of mepRA gene and carrying expression vector pG154 with mepA gene after 16 to 20 hrs by broth microdilution method. The data set is classed as functional. Summed up: as §1
Data set [12] concerns Staphylococcus aureus. The experiment in a line: Antibacterial activity against Staphylococcus aureus NCTC 8325 harboring genetic deletion of mepRA gene and carrying expression vector pG154 with mepA gene after 16 to 20 hrs by broth microdilution method in presence of anhydrous tetracycline. Type of data set: functional. Put shortly: as §2
A short description of data set [13]: Selectivity ratio of MIC for MBX-1090-resistant Staphylococcus aureus isolate d20A1 to MIC for Staphylococcus aureus NCTC 8325. Type of data set: functional. Summed up:
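Ratio of resistant-mutant MIC to NCTC 8325 MIC. Both MICs came from broth microdilution in cation-adjusted MHB with 2% DMSO final and 1 × 10^4 cells per well, incubated at 37 °C for 16–20 h and read at 600 nm.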

In data set [14] the test system is Staphylococcus aureus. The experiment in a line: Selectivity ratio of MIC for Staphylococcus aureus NCTC 8325 harboring genetic deletion of mepRA gene and carrying expression vector pG154 with mepA gene in presence of anhydrous tetracycline to MIC for Staphylococcus aureus NCTC 8325 harboring genetic deletion of mepRA gene and carrying expression vector pG154 with mepA gene. Type of data set: functional. Summed up:
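Ratio of the MIC with anhydrous tetracycline (100 ng/ml final, induces pG154-mepA) to the MIC without it. Both came from broth microdilution in cation-adjusted MHB with 2% DMSO and 1 × 10^4 cells per well, incubated at 37 °C for 16–20 h and read at 600 nm.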

Data set [15] relates to Staphylococcus aureus. The experiment in a line: Induction of mepA gene expression in Staphylococcus aureus NCTC 8325 at 0.5 ug/ml by RT-PCR analysis. Type of data set: functional, organism-based. Summed up: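 NCTC 8325 diluted 1/200 in TSB and grown at 37 °C (250 rpm) to OD600 0.3. 5 ml aliquots exposed 3 h to compound or DMSO (2% final), triplicate cultures pooled. RNA was DNase-treated and 1 µg primed with random hexamers for cDNA, with a no-RT control. mepA signal normalized to rho, untreated set to 1. Mean of three experiments ± SD.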

For data set [16], the system named is Staphylococcus aureus. The experiment in a line: Induction of mepR gene expression in Staphylococcus aureus NCTC 8325 at 0.5 ug/ml by RT-PCR analysis. Type of data set: functional, organism-based.
The test system of data set [17] is Staphylococcus aureus. Put plainly: microbe, parasite or virus in culture. To be noted: isolate d20A1.
Data set [18] has as its system Staphylococcus aureus. Put plainly: Upregulation of mepA gene expression in MBX-1090-resistant Staphylococcus aureus isolate d20A1 at 50 ug/ml by RT-PCR analysis relative to wild type. The data set is classed as functional.
Data set [19] concerns Staphylococcus aureus. Put plainly: Upregulation of mepB gene expression in MBX-1090-resistant Staphylococcus aureus isolate d20A1 at 50 ug/ml by RT-PCR analysis relative to wild type. The data set is classed as functional.
Data set [20] has as its system Staphylococcus aureus. Put plainly: Upregulation of conventional hypothetical protein mRNA expression in MBX-1090-resistant Staphylococcus aureus isolate d20A1 at 50 ug/ml by RT-PCR analysis relative to wild type. Type of data set: functional.
The test system of data set [21] is Staphylococcus aureus. Put plainly: Modulation of protein A gene expression in MBX-1090-resistant Staphylococcus aureus isolate d20A1 at 50 ug/ml by RT-PCR analysis relative to wild type. The data set is classed as functional.
Data set [22] concerns Staphylococcus aureus. Put plainly: Downregulation of ribH gene expression in MBX-1090-resistant Staphylococcus aureus isolate d20A1 at 50 ug/ml by RT-PCR analysis relative to wild type. The data set is classed as functional.
For data set [23], the system named is Staphylococcus aureus. The experiment in a line: Downregulation of ribA gene expression in MBX-1090-resistant Staphylococcus aureus isolate d20A1 at 50 ug/ml by RT-PCR analysis relative to wild type. Type of data set: functional.
Data set [24] concerns Staphylococcus aureus. Put plainly: Downregulation of ribE gene expression in MBX-1090-resistant Staphylococcus aureus isolate d20A1 at 50 ug/ml by RT-PCR analysis relative to wild type. Type of data set: functional.
For data set [25], the system named is Staphylococcus aureus. The experiment in a line: Downregulation of ribD gene expression in MBX-1090-resistant Staphylococcus aureus isolate d20A1 at 50 ug/ml by RT-PCR analysis relative to wild type. The data set is classed as functional.
Data set [26] concerns Staphylococcus aureus. Put plainly: Upregulation of mepR gene expression in MBX-1090-resistant Staphylococcus aureus isolate d20A1 at 50 ug/ml by RT-PCR analysis relative to wild type. The data set is classed as functional.
A short description of data set [27]: Dissociation constant, pKa of the compound. The data set is classed as physicochemical.
Data set [28] relates to Staphylococcus aureus. Put plainly: Selectivity ratio of MIC for Staphylococcus aureus NCTC 8325 to MIC for Staphylococcus aureus NCTC 8325 in presence of efflux pump inhibitor reserpine. Type of data set: functional. Put shortly:
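MICs by modified broth microdilution in cation-adjusted Mueller Hinton broth. Twofold dilutions were made in DMSO at 50× (2% DMSO final), with 1 × 10^4 cells per well. Growth was read as A600 after 16–20 h at 37 °C. Reserpine was added to the medium at 20 µg/ml final to inhibit efflux.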

The subject of data set [29] is Staphylococcus aureus. Put plainly: Induction of mepA gene expression in Staphylococcus aureus NCTC 8325 at 0.125 ug/ml by RT-PCR analysis. The data set is classed as functional, organism-based. Put shortly:
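S. aureus overnight culture diluted 1/200 in TSB and grown at 37 °C with shaking (250 rpm) to OD600 0.3. Triplicate 5 ml aliquots were exposed to compound or DMSO (2% final) for 3 h at 37 °C. RNA was purified and DNase-treated; 1 µg was reverse-transcribed with random hexamers, with a no-RT control. mepA signal was normalized to rho, untreated set to 1; three experiments, SD.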

The subject of data set [30] is Staphylococcus aureus. Put plainly: Induction of mepR gene expression in Staphylococcus aureus NCTC 8325 at 0.125 ug/ml by RT-PCR analysis. The data set is classed as functional, organism-based.

For the compound `c1cc2cc(-c3ccc4cc(C5=NCCN5)[nH]c4c3)[nH]c2cc1C1=NCCN1`, the MIC against Staphylococcus aureus [1] was 0.5 µg/mL (≈ 1.36 µM); with Staphylococcus aureus [2], 0.25 µg/mL; in the data set with Staphylococcus aureus [3], 1 µg/mL (≈ 2.71 µM); in the data set on Staphylococcus aureus [4], 0.5 µg/mL (≈ 1.36 µM); with Staphylococcus aureus [5], 0.5 µg/mL (≈ 1.36 µM); in the data set on Staphylococcus aureus [6], 0.5 µg/mL. The MIC against Staphylococcus aureus [7] was determined as 0.5 µg/mL (≈ 1.36 µM); with Staphylococcus aureus [8], 4 µg/mL; against Staphylococcus aureus [9], 0.5 µg/mL (≈ 1.36 µM); with Staphylococcus aureus [10], 0.5 µg/mL; against Staphylococcus aureus [11], 0.5 µg/mL (≈ 1.36 µM); with Staphylococcus aureus [12], 1 µg/mL. Further, in the data set on Staphylococcus aureus [17], the MIC is 2 µg/mL (≈ 5.43 µM). Besides, the Selectivity ratio was 4 in [13] and 2 in the data set with Staphylococcus aureus [14]. In addition, the result in the data set with Staphylococcus aureus [15] and with Staphylococcus aureus [16] was Active.

Regarding `Cn1cc(NC(=O)c2cc(NC(=O)c3cc(NC=O)cn3C)cn2C)cc1C(=O)NCCC(=N)N` [STALLIMYCIN], the “fold change (FC)” value is given as 72.6 in the data set with Staphylococcus aureus [18]; 25.5 with Staphylococcus aureus [19]; 14.2 in the data set on Staphylococcus aureus [20]; 2 in the data set with Staphylococcus aureus [21]; 2.7 with Staphylococcus aureus [22]; 1.9 in the data set with Staphylococcus aureus [23]. Moreover, the “fold change (FC)” value in the data set with Staphylococcus aureus [24] is reported as 1.5; in the data set with Staphylococcus aureus [25], 1.6; in the data set with Staphylococcus aureus [26], 39.2. Besides, the MIC against Staphylococcus aureus [1] was 50 µg/mL (≈ 104 µM); in the data set on Staphylococcus aureus [2], 50 µg/mL; in the data set with Staphylococcus aureus [3] it was 100 µg/mL (≈ 208 µM); in the data set on Staphylococcus aureus [4] it was 100 µg/mL (≈ 208 µM); in the data set on Staphylococcus aureus [5], 50 µg/mL (≈ 104 µM); with Staphylococcus aureus [6], 50 µg/mL. The MIC amounted to 50 µg/mL (≈ 104 µM) in the data set on Staphylococcus aureus [7]; 50 µg/mL in the data set on Staphylococcus aureus [8]; 50 µg/mL (≈ 104 µM) in the data set with Staphylococcus aureus [9]; 50 µg/mL with Staphylococcus aureus [10]; 50 µg/mL (≈ 104 µM) against Staphylococcus aureus [11]; 50 µg/mL with Staphylococcus aureus [12]. This compound also displayed an MIC against Staphylococcus aureus [17] of 200 µg/mL (≈ 415 µM). For the same compound, the Selectivity ratio in data set [13] worked out at 4.

The pKa is the pH at which an ionisable group is half protonated. Regarding `c1cc2cc(-c3ccc(-c4cc5ccc(C6=NCCCN6)cc5[nH]4)cc3)[nH]c2cc1C1=NCCCN1`, in data set [27], the pKa came to 12.8. The MIC against Staphylococcus aureus [1] was found to be 0.5 µg/mL (≈ 1.06 µM); with Staphylococcus aureus [2] it was 0.125 µg/mL; with Staphylococcus aureus [3], 0.25 µg/mL (≈ 0.529 µM); against Staphylococcus aureus [4], 0.5 µg/mL (≈ 1.06 µM); against Staphylococcus aureus [5], 0.5 µg/mL (≈ 1.06 µM); in the data set on Staphylococcus aureus [6], 0.5 µg/mL. The MIC came out at 0.5 µg/mL (≈ 1.06 µM) against Staphylococcus aureus [7]; 0.125 µg/mL in the data set with Staphylococcus aureus [8]; 0.5 µg/mL (≈ 1.06 µM) with Staphylococcus aureus [9]; 0.5 µg/mL in the data set on Staphylococcus aureus [10]; 0.5 µg/mL (≈ 1.06 µM) in the data set with Staphylococcus aureus [11]; 0.125 µg/mL in the data set on Staphylococcus aureus [12]. In the data set with Staphylococcus aureus [17], the MIC was determined as 0.5 µg/mL (≈ 1.06 µM). For the same compound, the Selectivity ratio in the data set with Staphylococcus aureus [28] was 4. The outcome with Staphylococcus aureus [29] and in the data set on Staphylococcus aureus [30] was Active.
